According to ChEMBL document CHEMBL4266019, “Discovery and Structure-Activity-Relationship Study of N-Alkyl-5-hydroxypyrimidinone Carboxamides as Novel Antitubercular Agents Targeting Decaprenylphosphoryl-β-d-ribose 2'-Oxidase” (J Med Chem, 2018):
pIC50: −log10 of the molar value. Values after ≈ are worked out from the molar mass of the structure shown. Active and inactive are the calls of the source. The rule behind the calls is not given here.

Columns and labels:
[1] = system: HepG2; experiment: Cytotoxicity against human HepG2 cells in presence of glucose; assay type: cell-based
In short: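 HepG2 cells tested in DMEM/10% FBS supplemented with glucose.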

[2] = system: HepG2; experiment: Cytotoxicity against human HepG2 cells in presence of galactose; assay type: cell-based
In short: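 HepG2 cells tested in DMEM/10% FBS containing galactose.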

[3] = system: Mycobacterium tuberculosis; experiment: Antitubercular activity against Mycobacterium tuberculosis H37Rv after 7 to 14 days in presence of GAST medium by two fold serial dilution method; assay type: functional
In short: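 MIC in GAST (glycerol/alanine/salts/Tween 80 defined medium), strain H37Rv; screening hits tested as duplicate 12-point MIC determinations with MgCl2 at 0.06, 6 or 60 mM.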

[4] = system: Mycobacterium tuberculosis; experiment: Antitubercular activity against Mycobacterium tuberculosis H37Rv assessed as induction of DNA damage by precA-LUX/pradA-LUX reporter-gene assay; assay type: functional, organism-based
In short: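 DNA-damage read-out: induction of the recA and radA promoters measured as luminescence in H37Rv precA-LUX and pradA-LUX reporter strains.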

[5] = system: Mycobacterium tuberculosis; experiment: Bactericidal activity against Mycobacterium tuberculosis H37Rv under aerobic condition after 7 days; assay type: functional, organism-based
In short: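 Log-phase H37Rv (OD650 0.2) diluted 1000-fold in 7H9/ADC and exposed to 1×, 5×, 10×, 20× and 50× MIC in duplicate. Sampled at days 1, 2, 4 and 7; CFU counted on 7H11/OADC plates.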

[6] = biological target: T1, Decaprenylphosphoryl-beta-D-ribose oxidase (Mycobacterium tuberculosis (strain ATCC 25618 / H37Rv)) (UniProt P9WJF1); experiment: Inhibition of DprE1 in Mycobacterium tuberculosis H37Rv assessed as bacterial growth inhibition after 4 weeks
T1 sequence (whole entry): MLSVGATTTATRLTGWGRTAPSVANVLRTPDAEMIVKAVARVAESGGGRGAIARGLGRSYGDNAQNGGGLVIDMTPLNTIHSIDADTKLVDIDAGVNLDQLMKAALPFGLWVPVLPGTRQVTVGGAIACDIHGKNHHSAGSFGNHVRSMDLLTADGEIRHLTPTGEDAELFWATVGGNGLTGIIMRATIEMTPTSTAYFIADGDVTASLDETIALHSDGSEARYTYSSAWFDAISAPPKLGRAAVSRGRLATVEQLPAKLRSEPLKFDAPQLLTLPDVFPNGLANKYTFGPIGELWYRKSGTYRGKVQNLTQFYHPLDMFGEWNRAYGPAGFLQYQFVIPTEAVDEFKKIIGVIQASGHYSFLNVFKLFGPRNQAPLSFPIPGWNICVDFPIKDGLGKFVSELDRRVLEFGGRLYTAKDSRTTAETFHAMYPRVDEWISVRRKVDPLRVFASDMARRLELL

[7] = system: Mycobacterium tuberculosis; experiment: Bactericidal activity against Mycobacterium tuberculosis H37Rv under anaerobic condition at 1 to 50 fold MIC after 7 days; assay type: functional, organism-based
In short: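 Anaerobic H37Rv from the self-generated oxygen-depletion (Wayne) model exposed to 1×, 5×, 10×, 20× and 50× MIC in an anaerobic chamber for 7 days. CFU counted on 7H11/OADC plates.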

With CC(NC(=O)c1nc(Cc2ccccc2C(F)(F)F)n(C)c(=O)c1O)c1ccccc1 (configuration not stated) the pIC50 [1] was less than 4.00 and the pIC50 [2] was less than 4.00.

Cn1c(Cc2ccccc2C(F)(F)F)nc(C(=O)Nc2ccccc2)c(O)c1=O gave a pIC50 [1] of less than 4.00 and a pIC50 [2] of less than 4.00.

In the case of Cn1c(Cc2ccccc2C(F)(F)F)nc(C(=O)NCc2cccnc2)c(O)c1=O, the pIC50 [1] was less than 4.00 and the pIC50 [2] was less than 4.00.

For Cn1c(Cc2ccccc2C(F)(F)F)nc(C(=O)NCc2ccc(F)cc2)c(O)c1=O, the pIC50 [1] was less than 4.00 and the pIC50 [2] was less than 4.00.

In the case of Cn1c(Cc2ccccc2C(F)(F)F)nc(C(=O)NCc2ccccc2)c(O)c1=O, the MIC [3] was 0.4 to 0.59 µM, the Activity [4] was “inactive” and the pIC50 [1] was less than 4.00. The pIC50 [2] was less than 4.00, the Activity [5] was “Dose-dependent effect” and the MIC [6] was 3.13 µM (≈ 1.31 µg/mL). The Activity [7] was “inactive”.

Cn1c(Cc2ccccc2)nc(C(=O)NCc2ccccc2)c(O)c1=O gave a pIC50 [1] of less than 4.00 and a pIC50 [2] of less than 4.00.

Work on Cn1c(Cc2ccccc2C(F)(F)F)nc(C(=O)NCC2CCCCC2)c(O)c1=O yielded a pIC50 [1] of less than 4.00 and a pIC50 [2] of less than 4.00.

Work on Cn1c(Cc2ccccc2C(F)(F)F)nc(C(=O)CCc2ccccc2)c(O)c1=O yielded a pIC50 [1] of less than 4.00 and a pIC50 [2] of less than 4.00.

Molecule Cn1c(Cc2ccccc2C(F)(F)F)nc(C(=O)NCc2ccccc2F)c(O)c1=O has a pIC50 [1] of less than 4.00 and a pIC50 [2] of less than 4.00.

For O=C(NCc1ccccc1)c1nc(Cc2ccccc2C(F)(F)F)[nH]c(=O)c1O, the pIC50 [1] was less than 4.00 and the pIC50 [2] was less than 4.00.

Work on CCn1c(Cc2ccccc2C(F)(F)F)nc(C(=O)NCc2ccccc2)c(O)c1=O yielded a pIC50 [1] of less than 4.00 and a pIC50 [2] of less than 4.00.

For Cn1c(Cc2ccccc2C(F)(F)F)nc(C(=O)NCc2ccccn2)c(O)c1=O, the pIC50 [1] was less than 4.00 and the pIC50 [2] was less than 4.00.

Cn1c(Cc2ccccc2C(F)(F)F)nc(C(=O)NCc2ccc3c(c2)OCO3)c(O)c1=O showed a pIC50 [1] of less than 4.00 and a pIC50 [2] of less than 4.00.

With CC(c1ccccc1C(F)(F)F)c1nc(C(=O)NCc2ccccc2)c(O)c(=O)n1C (configuration not stated) the pIC50 [1] was less than 4.00 and the pIC50 [2] was less than 4.00.

With COc1c(C(=O)NCc2ccccc2)nc(Cc2ccccc2C(F)(F)F)n(C)c1=O the pIC50 [1] was less than 4.00 and the pIC50 [2] was less than 4.00.

Work on CN(Cc1ccccc1)C(=O)c1nc(Cc2ccccc2C(F)(F)F)n(C)c(=O)c1O yielded a pIC50 [1] of less than 4.00 and a pIC50 [2] of less than 4.00.
